Source: PubChem BioAssay
HNF4A DNA FP: change in binding of human HNF4 alpha to DNA. P41235. HNF4a-FITC DNA binding, fluorescence polarization, 1 h. activity change, % at 10 µM. hit rate 0.3% among 360,000; in the data active = activity change above about 30%, passing the limit was not always enough
Target sequence (P41235 whole entry, looked up): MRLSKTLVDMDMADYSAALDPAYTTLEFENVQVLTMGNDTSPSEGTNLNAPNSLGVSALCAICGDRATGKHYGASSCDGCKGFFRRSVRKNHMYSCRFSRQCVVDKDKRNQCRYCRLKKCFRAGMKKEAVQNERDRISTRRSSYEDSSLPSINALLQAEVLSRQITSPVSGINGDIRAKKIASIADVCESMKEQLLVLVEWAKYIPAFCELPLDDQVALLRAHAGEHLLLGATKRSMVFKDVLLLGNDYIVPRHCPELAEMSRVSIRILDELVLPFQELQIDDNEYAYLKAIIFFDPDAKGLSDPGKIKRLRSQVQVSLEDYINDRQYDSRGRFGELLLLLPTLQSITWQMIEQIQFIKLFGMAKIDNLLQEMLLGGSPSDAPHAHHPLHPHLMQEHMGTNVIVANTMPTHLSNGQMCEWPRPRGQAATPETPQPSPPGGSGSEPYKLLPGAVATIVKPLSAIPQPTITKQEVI
DSG3 Ab inh: human desmoglein-3 autoantibody binding inhibition; P32926; DSG3-coupled beads, scFv-anti-DSG3-GFP binding, flow cytometry; active compounds read low; binding (percent of control), % at 10 µM; hit rate 0.48% among 310,000;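 active = binding more than 3 SD below its plate's average and above zero; inconclusive = below that plate limit but binding exactly zero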;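 note: hits lower antibody fragment binding to DSG3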
Myeloid diff MLP: myeloid differentiation induction | ER-HoxA9 myeloid progenitors, lysozyme-GFP differentiation, flow cytometry | calls only at 10 µM | hit rate 1% among 360,000;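 active = normalized GFP-positive differentiation at or above the plate's own cutoff, the solvent-only control mean plus 3 SD; inconclusive = no clear call, values can overlap the other calls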;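 note: cells exposed to compound for four days before flow analysis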
H9c2 protect: protects H9c2 cardiomyocytes from peroxide injury. H2O2 injury protection, ATPLite, 2 h. protection from H2O2 cell death, % at 20 µM. hit rate 0.63% among 360,000;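 active = compounds giving at least 50% protection of heart cells from peroxide-induced death in the single-dose screen, raw or plate-pattern-corrected value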;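 note: 0% = DMSO wells with peroxide and 100% = DMSO wells without peroxide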
SENP1 FRET inh: SENP1 (human) catalytic domain inhibition. Q9P0U3. recombinant SENP1 catalytic domain, CyPet-SUMO1-YPet FRET cleavage. inhibition, % at 10 µM. hit rate 0.21% among 360,000;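 active = inhibition at least 30% at 10 µM, raw YFP signal under a set limit, fluorescence ratio 0.5 to 1.5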;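 note: 0% = enzyme with DMSO and 100% = no enzyme wells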
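Test system: human SENP1 catalytic domain; medium: Tris pH 8 buffer plus EDTA, NaCl, BME, BSA, NP40, catalase; incubation: 50 min reaction at room temperature; technique: FRET, CFP and YFP emission; controls: no-enzyme low control and enzyme-plus-DMSO high control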
Granule exo inh: lytic granule exocytosis inhibition. TALL-104 LAMP-1 surface exposure, flow cytometry; cells stimulated with thapsigargin and PMA. inhibition, % at 10 µM. hit rate 0.66% among 360,000. AID 651702;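 active = inhibition above about 55%, limit read from the data; inconclusive = no clear call, values can overlap the other calls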
Active calls of the source: *. The list is not random: actives were taken first. Their share in the collection is about 3%.

`COc1ccc(Nc2nc(C)cc(C)c2C#N)cc1OC` gave HNF4A DNA FP 2.9, DSG3 Ab inh 12.4*, Myeloid diff MLP inactive, H9c2 protect -12.0, SENP1 FRET inh 3.5 and Granule exo inh 0.4.
For NNC(=O)c1csc(-c2ccc(C(F)(F)F)cc2Cl)n1 the results were HNF4A DNA FP 0.2, Myeloid diff MLP active, H9c2 protect 4.8, SENP1 FRET inh 1.1 and Granule exo inh -4.4.
COc1ccc(S(=O)(=O)c2c(N)n(Cc3ccco3)c3nc4ccccc4nc23)cc1 was read as HNF4A DNA FP -7.8, DSG3 Ab inh 91.9, Myeloid diff MLP active, H9c2 protect 20.6, SENP1 FRET inh -22.5 and Granule exo inh 1.0.
Screening Cc1cccc(CNC(=O)C2CCC(=O)N(C3CC3)C2)c1 (centres undefined) returned HNF4A DNA FP 4.8, DSG3 Ab inh 112.2, Myeloid diff MLP inactive, H9c2 protect 1.5, SENP1 FRET inh 0.1 and Granule exo inh -4.4.
Screening Oc1ccc(Nc2nc3ccccc3nc2Nc2ccc(O)cc2)cc1 returned HNF4A DNA FP 44.1*, DSG3 Ab inh 99.2, Myeloid diff MLP inconclusive, H9c2 protect -3.1, SENP1 FRET inh -41.0 and Granule exo inh 0.0.
`C/C(=N\Nc1nc(C)cc(-c2ccccc2)n1)c1ccc(C)o1` gave HNF4A DNA FP 3.8, DSG3 Ab inh 97.8, Myeloid diff MLP inactive, H9c2 protect 47.6*, SENP1 FRET inh -10.6 and Granule exo inh -0.9.
CC1(C)CC(=O)C2=C(C1)N(Cc1ccco1)C(=O)C2(NC(=O)c1ccc(Cl)cc1Cl)C(F)(F)F (centres undefined) was read as HNF4A DNA FP 2.5, DSG3 Ab inh 96.8, Myeloid diff MLP inactive, H9c2 protect 4.0, SENP1 FRET inh 1.0 and Granule exo inh -3.7.
For CCOC(=O)c1c(CN2CCN(c3ccccc3)CC2)oc2cc(Br)c(O)cc12 the results were HNF4A DNA FP -5.8, DSG3 Ab inh 95.1, Myeloid diff MLP inactive, H9c2 protect -6.1, SENP1 FRET inh 1.6 and Granule exo inh -1.8.
For O=C(O)c1ccc(NC(=O)c2cccc(S(=O)(=O)Nc3ccc(C(=O)O)cc3)c2)cc1 the results were HNF4A DNA FP 0.0, DSG3 Ab inh 94.5, Myeloid diff MLP inactive, H9c2 protect 17.6, SENP1 FRET inh 1.3 and Granule exo inh -1.2.
`COc1ccc(NC(=O)c2ccc(COc3ccccc3Br)o2)c(OC)c1` gave HNF4A DNA FP -3.3, DSG3 Ab inh 104.0, Myeloid diff MLP inactive, H9c2 protect -6.1, SENP1 FRET inh 0.3 and Granule exo inh 21.0.
`CCOC(=O)c1ccc(Nc2ccc(-c3ccc(OC)c(OC)c3)nn2)cc1` gave HNF4A DNA FP 5.5, DSG3 Ab inh 85.6*, Myeloid diff MLP inactive, H9c2 protect 4.4, SENP1 FRET inh 2.2 and Granule exo inh -2.1.
Cc1ccc(C)c(S(=O)(=O)N2CCCC2CNC(=O)C(=O)NCc2ccccn2)c1 (centres undefined) was read as HNF4A DNA FP 1.7, DSG3 Ab inh 100.0, Myeloid diff MLP inactive, H9c2 protect 4.0, SENP1 FRET inh 1.4 and Granule exo inh -2.3.
`CCN(CC)c1nc2cc(OC)ccc2cc1C#N` gave HNF4A DNA FP 10.9, DSG3 Ab inh 108.9, Myeloid diff MLP active, H9c2 protect -2.7, SENP1 FRET inh -19.6 and Granule exo inh -1.8.
CN(C)CCCN(C(=O)c1cc2cc([N+](=O)[O-])ccc2s1)c1nc2cc3c(cc2s1)OCCO3 was read as HNF4A DNA FP 3.0, DSG3 Ab inh 112.3, H9c2 protect -19.1, SENP1 FRET inh 3.0 and Granule exo inh 75.8*.
For O=C(CNC(=O)c1ccccc1Cl)NCCc1cccs1 the results were HNF4A DNA FP 2.8, DSG3 Ab inh 131.7, Myeloid diff MLP inactive, H9c2 protect 8.9, SENP1 FRET inh -5.0 and Granule exo inh 13.8.
COc1ccc(C(C(=O)Nc2ccc(C(C)C)cc2)N(Cc2ccco2)C(=O)CC2NC(=O)NC2=O)cc1 (centres undefined) was read as HNF4A DNA FP -0.6, DSG3 Ab inh 107.6, Myeloid diff MLP inactive, H9c2 protect -0.6, SENP1 FRET inh -1.0 and Granule exo inh -1.6.
For COc1ccc(N(C(=O)c2cccnc2)S(=O)(=O)c2cccs2)cc1 the results were HNF4A DNA FP 4.1, DSG3 Ab inh 98.5, Myeloid diff MLP inactive, H9c2 protect 53.6*, SENP1 FRET inh 2.6 and Granule exo inh 3.9.
Screening Nc1ccn([C@@H]2O[C@H](CNCc3cc(Cl)ccc3OCc3ccc(Cl)cc3)[C@@H](O)[C@H]2O)c(=O)n1 returned HNF4A DNA FP -1.6, DSG3 Ab inh 105.5, Myeloid diff MLP inactive, H9c2 protect 3.3, SENP1 FRET inh 3.0 and Granule exo inh 6.3.
Screening CCCCN(C)CCNC(=O)c1cc2c(-c3ccccc3F)nn(C)c2s1 returned HNF4A DNA FP -0.1, DSG3 Ab inh 304.1, Myeloid diff MLP active, H9c2 protect 2.3, SENP1 FRET inh 1.5 and Granule exo inh 18.0.
`CCCCCC(=O)N1C[C@H](n2cc(-c3ccc(F)cc3)nn2)[C@@H](O)C[C@@H]1c1ccc(OC)cc1` gave HNF4A DNA FP 1.9, DSG3 Ab inh 102.1, Myeloid diff MLP inactive, H9c2 protect -7.3, SENP1 FRET inh 0.2 and Granule exo inh 7.0.
`COc1ccc(CCN(C)CC(O)c2ccccc2)cc1OC` (centres undefined) gave HNF4A DNA FP 0.9, DSG3 Ab inh 106.0, Myeloid diff MLP inactive, H9c2 protect 4.1, SENP1 FRET inh 3.7 and Granule exo inh 6.2.
`COc1ccc(C(=O)NNC(=O)CCc2nc3ccccc3c(=O)[nH]2)cc1` gave HNF4A DNA FP 5.4, DSG3 Ab inh 116.5, Myeloid diff MLP inactive, H9c2 protect 63.5*, SENP1 FRET inh 1.0 and Granule exo inh 1.4.
For Cc1ccc(CNC(=O)c2ccc3c(=O)[nH]c4c(C(=O)NCC5CCCO5)sc(=S)n4c3c2)cc1 (centres undefined) the results were HNF4A DNA FP 0.5, Myeloid diff MLP inactive, H9c2 protect 12.3, SENP1 FRET inh 39.3* and Granule exo inh -0.1.
Screening CCOC(=O)C1=c2s/c(=C\c3ccncc3)c(=O)n2C(N)=C(C(=O)OC)C1c1ccncc1 (centres undefined) returned HNF4A DNA FP 3.8, DSG3 Ab inh 100.9, Myeloid diff MLP inactive, H9c2 protect 68.3*, SENP1 FRET inh 1.0 and Granule exo inh 0.4.
CC(C)CCNC(=O)C1(C)CCN1Cc1ccc(-c2ccccn2)cc1 (centres undefined) was read as HNF4A DNA FP -1.8, Myeloid diff MLP inactive, H9c2 protect -3.1, SENP1 FRET inh 1.0 and Granule exo inh -3.0.
For CCN(CC)S(=O)(=O)c1ccc(Cl)c(NC(=O)COC(=O)c2ccc([N+](=O)[O-])o2)c1 the results were HNF4A DNA FP 12.3, DSG3 Ab inh 87.7, Myeloid diff MLP inactive, H9c2 protect 7.8, SENP1 FRET inh -0.1 and Granule exo inh 1.6.
O=C1C(=Cc2ccc(Br)o2)C(=O)c2ccccc21 was read as HNF4A DNA FP -72.8, DSG3 Ab inh 94.2*, Myeloid diff MLP inactive, H9c2 protect 0.0, SENP1 FRET inh 15.5 and Granule exo inh 20.1.
